Tests used:
Type in all cases: functional
[1] = system: Culex pipiens pallens; test: Insecticidal activity against fourth-instar larval stage of Culex pipiens pallens (mosquito) assessed as mortality at 0.1 mg/l at 25 +/-1 degC after 8 days; conditions: 192 h
In short: (§1)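 Larvicidal test against mosquito larvae followed a previously reported procedure. Test solutions were made by dissolving each compound in acetone and adding distilled water to give the series of concentrations.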

[2] = system: Culex pipiens pallens; test: Insecticidal activity against fourth-instar larval stage of Culex pipiens pallens (mosquito) assessed as mortality at 0.025 mg/l at 25 +/-1 degC after 8 days; conditions: 192 h; in short: as §1
[3] = system: Mythimna separata; test: Insecticidal activity against fourth-instar larval stage of Mythimna separata (Oriental armyworm) infested drug-pretreated corn leaves assessed as mortality at 100 mg/l at 25 +/-1 degC after 4 days
[4] = system: Mythimna separata; test: Insecticidal activity against fourth-instar larval stage of Mythimna separata (Oriental armyworm) infested drug-pretreated corn leaves assessed as mortality at 200 mg/l at 25 +/-1 degC after 4 days
[5] = system: Culex pipiens pallens; test: Insecticidal activity against fourth-instar larval stage of Culex pipiens pallens (mosquito) assessed as mortality at 0.05 mg/l at 25 +/-1 degC after 8 days; conditions: 192 h; in short: as §1
[6] = system: Mythimna separata; test: Insecticidal activity against fourth-instar larval stage of Mythimna separata (Oriental armyworm) infested drug-pretreated corn leaves assessed as mortality at 50 mg/l at 25 +/-1 degC after 4 days
[7] = system: Culex pipiens pallens; test: Insecticidal activity against fourth-instar larval stage of Culex pipiens pallens (mosquito) assessed as mortality at 0.25 mg/l at 25 +/-1 degC after 8 days; conditions: 192 h; in short: as §1
[8] = system: Mythimna separata; test: Insecticidal activity against fourth-instar larval stage of Mythimna separata (Oriental armyworm) infested drug-pretreated corn leaves assessed as mortality at 5 mg/l at 25 +/-1 degC after 4 days
[9] = system: Mythimna separata; test: Insecticidal activity against fourth-instar larval stage of Mythimna separata (Oriental armyworm) infested drug-pretreated corn leaves assessed as mortality at 2.5 mg/l at 25 +/-1 degC after 4 days
[10] = system: Mythimna separata; test: Insecticidal activity against fourth-instar larval stage of Mythimna separata (Oriental armyworm) infested drug-pretreated corn leaves assessed as mortality at 1 mg/l at 25 +/-1 degC after 4 days
[11] = system: Culex pipiens pallens; test: Insecticidal activity against fourth-instar larval stage of Culex pipiens pallens (mosquito) assessed as mortality at 2 mg/l at 25 +/-1 degC after 8 days; conditions: 192 h; in short: as §1
[12] = system: Mythimna separata; test: Insecticidal activity against fourth-instar larval stage of Mythimna separata (Oriental armyworm) infested drug-pretreated corn leaves assessed as mortality at 25 mg/l at 25 +/-1 degC after 4 days
[13] = system: Mythimna separata; test: Insecticidal activity against fourth-instar larval stage of Mythimna separata (Oriental armyworm) infested drug-pretreated corn leaves assessed as mortality at 10 mg/l at 25 +/-1 degC after 4 days
[14] = system: Culex pipiens pallens; test: Insecticidal activity against fourth-instar larval stage of Culex pipiens pallens (mosquito) assessed as mortality at 0.005 mg/l at 25 +/-1 degC after 8 days; conditions: 192 h; in short: as §1
[15] = system: Culex pipiens pallens; test: Insecticidal activity against fourth-instar larval stage of Culex pipiens pallens (mosquito) assessed as mortality at 0.01 mg/l at 25 +/-1 degC after 8 days; conditions: 192 h; in short: as §1
[16] = system: Culex pipiens pallens; test: Insecticidal activity against fourth-instar larval stage of Culex pipiens pallens (mosquito) assessed as mortality at 0.0025 mg/l at 25 +/-1 degC after 8 days; conditions: 192 h; in short: as §1

O=C(NC(=O)c1c(F)cccc1F)Nc1ccc(OCC=C(Cl)Cl)cc1 was tested, and the mortality at 0.1 µg/mL [1] was 100%, the mortality at 0.025 µg/mL [2] was 60% and the mortality at 100 µg/mL [3] was 80%. For the same molecule, the mortality at 200 µg/mL [4] was 90%, the mortality at 0.05 µg/mL [5] was 70% and the mortality at 50 µg/mL [6] was 60%.
Work on O=C(NC(=O)c1c(F)cccc1F)Nc1ccc(COC(C(F)(F)F)C(F)(F)F)cc1 yielded a mortality at 0.1 µg/mL [1] of 80%, a mortality at 100 µg/mL [3] of 10% and a mortality at 200 µg/mL [4] of 40%. For the same molecule, the mortality at 0.05 µg/mL [5] was 30%, the mortality at 0.25 µg/mL [7] was 100% and the mortality at 50 µg/mL [6] was 0%.
Work on O=C(NC(=O)c1c(F)cccc1F)Nc1ccc(OC(C(F)(F)F)C(F)(F)F)cc1 yielded a mortality at 5 µg/mL [8] of 90%, a mortality at 2.5 µg/mL [9] of 80% and a mortality at 0.1 µg/mL [1] of 100%. The mortality at 0.025 µg/mL [2] was 70%, the mortality at 0.05 µg/mL [5] was 80% and the mortality at 1 µg/mL [10] was 0%.
In the case of O=C(NC(=O)c1c(F)cccc1F)Nc1ccc(COc2cc(Cl)c(OC(F)(F)C(F)F)c(Cl)c2)cc1, the mortality at 5 µg/mL [8] is reported as 10%, the mortality at 2 µg/mL [11] is reported as 0% and the mortality at 25 µg/mL [12] is reported as 100%. The mortality at 10 µg/mL [13] was 40%.
O=C(NC(=O)c1c(F)cccc1F)Nc1ccc(Oc2cc(Cl)c(OC(F)(F)C(F)F)c(Cl)c2)c(Cl)c1 gave a mortality at 0.005 µg/mL [14] of 30%, a mortality at 0.025 µg/mL [2] of 100% and a mortality at 0.01 µg/mL [15] of 80%. For the same molecule, the mortality at 25 µg/mL [12] was 90%, the mortality at 10 µg/mL [13] was 60% and the mortality at 50 µg/mL [6] was 100%.
In the case of O=C(NC(=O)c1c(F)cccc1F)Nc1ccc(Oc2cc(Cl)c(OC(F)(F)C(F)F)c(Cl)c2)cc1, the mortality at 0.005 µg/mL [14] is reported as 100%, the mortality at 2.5 µg/mL [9] is reported as 100% and the mortality at 1 µg/mL [10] is reported as 0%. The mortality at 0.0025 µg/mL [16] was 50%.
For O=C(NC(=O)c1c(F)cccc1F)Nc1ccc(C(F)(C(F)(F)F)C(F)(F)F)cc1, the mortality at 0.005 µg/mL [14] was 90%, the mortality at 5 µg/mL [8] was 100% and the mortality at 2.5 µg/mL [9] was 90%. It also gave a mortality at 0.01 µg/mL [15] of 100%, a mortality at 1 µg/mL [10] of 0% and a mortality at 0.0025 µg/mL [16] of 80%.
O=C(NC(=O)c1c(F)cccc1F)Nc1cc(Cl)c(OC(F)(F)C(F)F)c(Cl)c1 [HEXAFLUMURON] was tested, and the mortality at 10 µg/mL [13] was 80% and the mortality at 0.25 µg/mL [7] was 100%.
